Experimental findings from PubChem BioAssay are described below.

Activity calls are given as the source filed them.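 How the source made its calls, unless noted: active means viability at or below 10% of carrier control in both of two separate runs; inconclusive means viability at or below 10% in only one of the two runs; inactive means the rest.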

Experiment [1] is described as follows: Her2 expression decrease, cell viability multiplex – SKBR3 breast tumor cells, AlphaScreen, ATP viability, primary screen (AID 461;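 active means Her2 level under about 52% in both replicate screens, with viability over 70% of control, limit read from the data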;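 on Her2 level: lower value means less Her2 protein in the cells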;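 on viability: percent of carrier control wells set as 100% viability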). The settings on record: SKBR3 Her2 protein level, 18-24 h, measured here: SKBR3 viability, ATP luminescence, at 10 µM.
Experiment [2] deals with Receptor tyrosine-protein kinase erbB-2 (Homo sapiens) (UniProt P04626). Described as above. The settings on record: 18-24 h, at 10 µM, stronger effect = lower value.
Sequence of Receptor tyrosine-protein kinase erbB-2 (Homo sapiens) (P04626 whole entry, looked up): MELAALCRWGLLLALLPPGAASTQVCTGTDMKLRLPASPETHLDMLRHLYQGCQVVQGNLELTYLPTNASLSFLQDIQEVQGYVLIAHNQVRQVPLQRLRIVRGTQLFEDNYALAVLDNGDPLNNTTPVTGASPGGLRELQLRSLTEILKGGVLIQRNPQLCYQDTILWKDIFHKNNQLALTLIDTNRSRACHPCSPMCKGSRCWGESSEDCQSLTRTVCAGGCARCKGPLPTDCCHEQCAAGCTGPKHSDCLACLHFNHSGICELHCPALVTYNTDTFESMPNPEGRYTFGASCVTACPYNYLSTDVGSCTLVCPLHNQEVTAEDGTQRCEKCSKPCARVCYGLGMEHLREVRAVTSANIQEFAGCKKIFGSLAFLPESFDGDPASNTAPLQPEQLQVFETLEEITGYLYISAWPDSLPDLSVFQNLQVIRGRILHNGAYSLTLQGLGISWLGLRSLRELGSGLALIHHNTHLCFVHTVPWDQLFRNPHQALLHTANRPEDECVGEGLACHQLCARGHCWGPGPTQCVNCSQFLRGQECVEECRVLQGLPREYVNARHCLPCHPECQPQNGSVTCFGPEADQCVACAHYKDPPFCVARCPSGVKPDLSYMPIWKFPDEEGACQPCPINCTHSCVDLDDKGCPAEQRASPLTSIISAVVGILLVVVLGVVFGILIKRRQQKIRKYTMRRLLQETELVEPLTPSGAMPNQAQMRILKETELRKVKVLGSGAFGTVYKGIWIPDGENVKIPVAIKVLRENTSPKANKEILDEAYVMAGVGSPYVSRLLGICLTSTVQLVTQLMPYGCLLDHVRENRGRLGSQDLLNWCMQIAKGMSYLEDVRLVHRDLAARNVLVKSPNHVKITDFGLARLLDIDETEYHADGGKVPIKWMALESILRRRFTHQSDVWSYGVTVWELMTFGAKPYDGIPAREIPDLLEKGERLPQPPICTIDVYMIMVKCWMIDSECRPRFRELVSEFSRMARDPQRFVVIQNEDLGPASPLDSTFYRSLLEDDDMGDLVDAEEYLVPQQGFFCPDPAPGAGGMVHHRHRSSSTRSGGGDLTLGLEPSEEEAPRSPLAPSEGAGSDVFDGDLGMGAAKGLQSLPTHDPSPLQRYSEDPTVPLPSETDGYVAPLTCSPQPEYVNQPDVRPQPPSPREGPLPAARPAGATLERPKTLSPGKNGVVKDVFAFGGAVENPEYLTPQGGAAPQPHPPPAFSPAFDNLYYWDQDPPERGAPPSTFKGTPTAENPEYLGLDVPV
Experiment [3] can be described thus: reduced viability of SK-BR-3 breast cancer cells – cell-based, 24 h, human, pilot screen (AID 572).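 Further: compound exposure lasted between 18 and 24 h rather than exactly 24 h; 100% = carrier-treated control wells.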 The settings on record: SK-BR-3 viability, CellTiter-Glo luminescence, at 10 µM, stronger effect = lower value.
Experiment [4] is described as follows: HUVEC growth inhibition – cell-based, human, primary screen (AID 575;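 active means viability at or below 30% in both replicate assays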;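 further: 100% = median of untreated cell wells with 0.1% DMSO on each plate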). The settings on record: HUVEC proliferation, CellTiter-Glo luminescence, 72 h; at 10 µM; stronger effect = lower value. In short, it runs like this:
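system = HUVEC primary cells | amount = 1250 cells/well | buffer or medium = supplemented EBM, 2% fetal bovine serum | dosing = single-point 10 µM, DMSO 0.1% final | times = 72 h compound incubation | detection = CTG luminescence | read-out = % viability relative to median vehicle-well signal on each plate | control set = vehicle and MePR control wells | format = collagen-coated 384-well format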

A short description of experiment [5]: H69AR cell proliferation blockers – human, duplicate replicates, primary screen (AID 580;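 active means viability at or under a set limit in both replicates, limit being median viability minus 3 SD, cut at about 48% in these data, passing the limit was not always enough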;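 further: 100% = mean luminescence of untreated wells and 0% = no signal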). The settings on record: H69AR lung tumor cells viability, ATP luminescence, 72 h; at 10 µM; stronger effect = lower value.
Experiment [6] in a line: MRP1 drug-resistance reversers in H69AR cells – cell-based, doxorubicin co-treatment, pilot screen (AID 601;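 active means viability loss from added drug above about 55%, and viability with drug at most 40%, in both replicates, limit read from the data, passing the limit was not always enough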). The settings on record: CellTiter-Glo, 72 h, at 10 µM; for differential viability (reversal): stronger effect = higher value.
Experiment [7] can be described thus: yeast transport mutant growth inhibition pilot in 384-well plates, post-Golgi transport modulator project (AID 636; in the data active means inhibition above about 31%). The settings on record: absorbance 615 nm, about 18 h, stronger effect = higher value.
Experiment [8] can be described thus: growth suppression of yeast trafficking mutant, preliminary HTS, modulators of trafficking downstream of Golgi apparatus project, 1536-format plate, OD 615 nm (AID 637; in the data active means inhibition above about 30%). The settings on record: yeast transport mutant growth, absorbance 615 nm, 18 h; stronger effect = higher value.
[9] abbreviates: H69AR cells + 2 uM doxorubicin, measured here: viability with 2 uM doxorubicin, stronger effect = lower value.
[10] abbreviates: H69AR cells, compound alone cytotoxicity.

`ON1C2CCCCC2N(O)C1c1c(F)c(F)c(F)c(F)c1F` (stereo not given): the viability in experiment [1] is 89.5%; in experiment [3] it was 89.5% (inactive); in experiment [4], 85.9% (inactive); in experiment [5], 92.8% (inactive); in experiment [6] (setting [9]) it was 82.5%; in experiment [6] (setting [10]) it was 92.8%. In addition, in experiment [2], the Her2 level was 79% (inactive). In experiment [6] (H69AR cells + 2 uM doxorubicin), the differential viability (reversal) is 10.3% (inactive). Further, the inhibition is -5.2% (inactive) in experiment [7] and -0.97% (inactive) in experiment [8].

As for `CCCC(=O)Nc1cccc(NC(=O)CN2CCN(c3ccccc3OC)CC2)c1`, the viability was 98.5% in experiment [1]; 98.5% (inactive) in experiment [3]; 96.6% (inactive) in experiment [4]; 82.9% (inactive) in experiment [5]; 86.6% in experiment [6] (setting [9]); 82.9% in experiment [6] (setting [10]). Besides, in experiment [2], the Her2 level was 83% (inactive). Also, in experiment [6] (H69AR cells + 2 uM doxorubicin), the differential viability (reversal) was -3.71% (inactive). In addition, the figures for the inhibition in experiment [7] and in experiment [8] were -5.81% (inactive) and -4.92% (inactive), respectively.

As for `CCOC(=O)c1cc2sc(C)cc2n1C(C)C(=O)OCC` (stereo not given), the viability in experiment [1] is 97.5%; in experiment [3] it was 97.5% (inactive); in experiment [4] it was 95.8% (inactive); in experiment [5], 86.3% (inactive); in experiment [6] (setting [9]), 92.5%; in experiment [6] (setting [10]) it was 86.3%. In addition, the Her2 level in experiment [2] was 79% (inactive). Further, in experiment [6] (H69AR cells + 2 uM doxorubicin), the differential viability (reversal) was -6.21% (inactive). The inhibition in experiment [7] was -3.6% (inactive); in experiment [8], 1.8% (inactive).

As to `Cc1ccc(C)c(OCC(O)CN2C(C)CCCC2C)c1` (stereo not given), the viability in experiment [1] is 70%; in experiment [3], 70% (inactive); in experiment [4], 96.2% (inactive); in experiment [5] it was 83.8% (inactive); in experiment [6] (setting [9]), 83.4%; in experiment [6] (setting [10]) it was 83.8%. Moreover, the Her2 level in experiment [2] was 98% (inactive). Besides, the differential viability (reversal) in experiment [6] (H69AR cells + 2 uM doxorubicin) is 0.415% (inactive). The inhibition in experiment [7] was -0.53% (inactive); in experiment [8], -0.95% (inactive).

`N#CC1=C(N)Oc2n[nH]c(-c3cccs3)c2C1c1cccs1` (stereo not given): the viability was 96.5% in experiment [1]; 96.5% (inactive) in experiment [3]; 81.4% (inactive) in experiment [4]; 83.8% (inactive) in experiment [5]; 86.3% in experiment [6] (setting [9]); 83.8% in experiment [6] (setting [10]). In addition, the Her2 level in experiment [2] was 79.5% (inactive). The differential viability (reversal) in experiment [6] (H69AR cells + 2 uM doxorubicin) is -2.47% (inactive). In addition, the inhibition in experiment [7] is -3.73% (inactive); in experiment [8] it was -1.31% (inactive).

Consider `COc1ccc(CCNC(=O)C2CCN(Cc3nc(-c4cccc(Cl)c4)oc3C)CC2)cc1OC`, for which the viability in experiment [1] is 83.5%; in experiment [3], 83.5% (inactive); in experiment [4] it was 47.9% (inactive); in experiment [5], 73.4% (inactive); in experiment [6] (setting [9]), 101%; in experiment [6] (setting [10]), 73.4%. Moreover, the Her2 level in experiment [2] was 81.5% (inactive). Besides, in experiment [6] (H69AR cells + 2 uM doxorubicin), the differential viability (reversal) is -27.2% (inactive). The inhibition in experiment [7] was -5.13% (inactive); in experiment [8], -1.45% (inactive).

Turning to `CC(O)c1c(OCc2ccccc2)ncnc1OCc1ccccc1` (stereo not given), the viability was 83.5% in experiment [1]; 83.5% (inactive) in experiment [3]; 59.5% (inactive) in experiment [4]; 93.8% (inactive) in experiment [5]; 79.3% in experiment [6] (setting [9]); 93.8% in experiment [6] (setting [10]). For the same molecule, the Her2 level in experiment [2] is 82.5% (inactive). In addition, the differential viability (reversal) in experiment [6] (H69AR cells + 2 uM doxorubicin) is 14.6% (inactive). The inhibition in experiment [7] is -2.73% (inactive); in experiment [8], 1.48% (inactive).

With `Clc1ccc(Cl)c(-c2ccc(/C=N/c3ncn[nH]3)o2)c1`, the viability in experiment [1] was 105%; in experiment [3], 105% (inactive); in experiment [4] it was 64.5% (inactive); in experiment [5] it was 72.8% (inactive); in experiment [6] (setting [9]) it was 84.8%; in experiment [6] (setting [10]), 72.8%. Besides, the Her2 level in experiment [2] is 81% (inactive). For the same molecule, the differential viability (reversal) in experiment [6] (H69AR cells + 2 uM doxorubicin) is -11.9% (inactive). Besides, the values for the inhibition in experiment [7] and in experiment [8] were -6.8% (inactive) and 4.59% (inactive), respectively.

`Cc1cc(C)n(CCCNC(=O)c2ccc3c(c2)NC(=O)CS3)n1`: the viability in experiment [1] was 104%; in experiment [3], 104% (inactive); in experiment [4] it was 91.8% (inactive); in experiment [5] it was 89.7% (inactive); in experiment [6] (setting [9]), 86.3%; in experiment [6] (setting [10]), 89.7%. The Her2 level in experiment [2] was 80.5% (inactive). The differential viability (reversal) in experiment [6] (H69AR cells + 2 uM doxorubicin) is 3.36% (inactive). Also, the inhibition was -5.6% (inactive) in experiment [7] and -1.48% (inactive) in experiment [8].

Consider `Cn1nnnc1SCSc1nnnn1C`, for which the viability in experiment [1] is 84%; in experiment [3], 84% (inactive); in experiment [4], 95.5% (inactive); in experiment [5], 96.9% (inactive); in experiment [6] (setting [9]) it was 89.4%; in experiment [6] (setting [10]), 96.9%. Moreover, the Her2 level in experiment [2] is 83% (inactive). Besides, the differential viability (reversal) in experiment [6] (H69AR cells + 2 uM doxorubicin) is 7.5% (inactive). The inhibition in experiment [7] is -5% (inactive); in experiment [8] it was -0.95% (inactive).

Regarding `CCn1c(=O)c(C(=O)NCc2ccc(OC)cc2)c(O)c2ccccc21`, the viability is 86.5% in experiment [1]; 86.5% (inactive) in experiment [3]; 46.7% (inactive) in experiment [4]; 73.2% (inactive) in experiment [5]; 86.7% in experiment [6] (setting [9]); 73.2% in experiment [6] (setting [10]). In addition, the Her2 level in experiment [2] is 89.5% (inactive). Besides, the differential viability (reversal) in experiment [6] (H69AR cells + 2 uM doxorubicin) is -13.4% (inactive). The inhibition in experiment [7] was -3.46% (inactive); in experiment [8], -8.5% (inactive).

In the case of `COc1ccc(NC(=O)C(C)Oc2ccc(/C(C)=N\O)cc2)cc1` (stereo not given), the viability in experiment [1] is 122%; in experiment [3] it was 122% (inactive); in experiment [4], 91.9% (inactive); in experiment [5] it was 90.4% (inactive); in experiment [6] (setting [9]), 83.3%; in experiment [6] (setting [10]) it was 90.4%. Further, in experiment [2], the Her2 level is 92% (inactive). For the same molecule, the differential viability (reversal) in experiment [6] (H69AR cells + 2 uM doxorubicin) is 7.12% (inactive). Besides, the inhibition in experiment [7] is -7.33% (inactive); in experiment [8], -0.32% (inactive).

As to `CC1CCN(C(=O)Cn2c(=O)oc3ccccc32)CC1`, the viability in experiment [1] is 86.5%; in experiment [3] it was 86.5% (inactive); in experiment [4] it was 95.1% (inactive); in experiment [5], 90.7% (inactive); in experiment [6] (setting [9]), 84.5%; in experiment [6] (setting [10]) it was 90.7%. Moreover, the Her2 level in experiment [2] is 108% (inactive). Moreover, in experiment [6] (H69AR cells + 2 uM doxorubicin), the differential viability (reversal) was 6.24% (inactive). Moreover, the inhibition was 0.53% (inactive) in experiment [7] and -6.55% (inactive) in experiment [8].

Turning to `Cc1cc(Oc2ccccc2)nc(-c2ccccc2)n1`, the viability was 100% in experiment [1]; 100% (inactive) in experiment [3]; 92.7% (inactive) in experiment [4]; 99.1% (inactive) in experiment [5]; 91.2% in experiment [6] (setting [9]); 99.1% in experiment [6] (setting [10]). Further, in experiment [2], the Her2 level is 112% (inactive). Moreover, the differential viability (reversal) in experiment [6] (H69AR cells + 2 uM doxorubicin) is 7.91% (inactive). The inhibition in experiment [7] was -1.17% (inactive); in experiment [8], -5.25% (inactive).
